HSF1 activator – increases HSF-1 driven luciferase reporter signal; NIH3T3-HGL HSF-1 luciferase reporter, MG132, 8 h; 100% = twice DMSO control signal; 300,000 compounds, 1.7% hits; activation, % at 9 µM;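 active means mean replicate activation of at least 50% with a set share of replicates each reaching 50%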;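 further: 0% = median of the neutral control wells and 100% = twice that signal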
HSF1 inhib – HSF1 inhibition; NIH3T3-HGL HSE-luciferase, MG132-induced, luminescence 8 h; active compounds read low; 300,000 compounds, 0.77% hits; AID 2098; activity change, negative = inhibition, % at 7.5 µM (by protocol);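 active means more than half of replicate wells show activity change below -50%, luminescence cut by over half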;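 further: luciferase reports HSF-1 transcriptional activity via heat shock element; 0% = median of DMSO wells and -100% = zero luminescence signal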
Hsp70 act – switches on Hsp70 transcription. HeLa Hsp70 promoter luciferase reporter, luminescence; scaled: vehicle 0, proteasome-inhibitor control 100%. 200,000 compounds, 0.04% hits. activation, % at 10 µM;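 active means activation above the mean across all tested compounds plus 3 SD, cutoff set per campaign, cut at about 5.5% in these data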;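 further: 100% = MG132 at 30 µM as the positive control and 0% = DMSO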
Mdm2 ligase inh – Mdm2 E3 ligase (human) inhibition. cell-based MDM2 ubiquitination luciferase reporter, 2 h; 0 = plate control, 100 = twice control, blank-subtracted. signal enhancement, % at 5 µM. 210,000 compounds, 0.11% hits;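 active means signal enhancement of 30% or more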;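 further: luminescence tracks abundance of the self-degrading MDM2-luciferase fusion protein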
Target sequence (Q00987 whole entry, looked up, the tested form may be a part): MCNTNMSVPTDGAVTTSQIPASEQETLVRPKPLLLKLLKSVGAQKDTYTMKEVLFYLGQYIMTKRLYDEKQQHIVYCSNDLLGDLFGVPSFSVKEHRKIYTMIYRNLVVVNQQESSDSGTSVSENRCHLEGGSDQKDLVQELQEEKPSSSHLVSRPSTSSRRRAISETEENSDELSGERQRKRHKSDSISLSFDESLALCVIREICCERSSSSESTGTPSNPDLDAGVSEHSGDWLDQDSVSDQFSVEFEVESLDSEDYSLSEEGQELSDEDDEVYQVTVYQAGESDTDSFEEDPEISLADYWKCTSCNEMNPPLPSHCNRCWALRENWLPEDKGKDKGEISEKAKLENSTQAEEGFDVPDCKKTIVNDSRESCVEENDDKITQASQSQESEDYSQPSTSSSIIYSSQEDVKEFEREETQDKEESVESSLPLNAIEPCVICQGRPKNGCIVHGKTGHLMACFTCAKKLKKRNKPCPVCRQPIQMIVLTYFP
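Assay system: stable mammalian line carrying autodegrading MDM2–luciferase fusion reporter; amount: 2000 cells seeded into each well; buffer or medium: DMEM; benchmarks: plate control and blank wells; signal: luciferase luminescence; timing: 2 h compound exposure at 37 °C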
HSV replic up – HSV replication enhancement | AID 1956 | maximum fold increase | 220,000 compounds, 0.005% hits | HSV replication augmentation in cells, fold increase; in the data active means maximum fold increase above about 1.5; tested in PC3 cells
Rad51 HR inh – blocks human Rad51 in homologous recombination | Q06609 | hRad51 DNA strand exchange, fluorescence dequenching | inhibition, % at 10 µM | 200,000 compounds, 0.085% hits | AID 1385;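 active means inhibition above 40% at the single screening dose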;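 further: 0% = DMSO control wells and 100% = blanks with heterologous ssDNA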
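System: human Rad51 nucleoprotein filaments preassembled on unlabelled ssDNA. Reagent: labelled 47-mer dsDNA for strand exchange. Schedule: 30-min compound preincubation and 15-min exchange, both room temperature. Measured by: FRET fluorescence dequenching, excitation 485 nm, emission 520 nm. Read-out: Fluorescence-based percent inhibition, control- and blank-normalised. Benchmarks: plate controls and plate blanks.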
Numbers without * were called inactive; i = inactive; . = no result shown. Hits are enriched below; roughly 2.6% of the tested compounds scored in any of these assays.

SMILES | HSF1 activator | HSF1 inhib | Hsp70 act | Mdm2 ligase inh | HSV replic up | Rad51 HR inh
COc1cccc(/C=C/C(=O)c2ccc[nH]2)c1 | 86* | 50 | 0 | -9 | . | .
CCCC(c1nnnn1CC(=O)OCC)N(Cc1cc2ccc(C)cc2[nH]c1=O)C1CCCC1 (configuration not stated) | 8 | 24 | 0 | -16 | i | .
O=C1c2cccc3cccc(c23)C(=O)N1CCN1CCN(CC(O)COc2ccc3ccccc3c2)CC1 (configuration not stated) | 17 | 17 | 0 | -15 | i | 7
CC1CN(CC(=O)Nc2nc3ccccc3s2)CC(C)O1 (configuration not stated) | -1 | 5 | . | . | . | .
N/C(=N\OC(=O)COc1ccc(Cl)cc1Cl)c1ccccn1 | 74* | 28 | 0 | -42 | i | 9
COc1ccc(C(=O)/C=C2\Sc3ccccc3N2C)cc1 | 56* | 22 | 0 | -28 | i | -1
CNc1ccccc(-c2ccc3ccccc3n2)c1=O | 8 | 12 | 0 | -8 | i | .
Clc1ccccc1OCCCOc1cccc2cccnc12 | 106* | 121 | . | . | . | .
COc1ccc(-c2csc(NC(=O)CSc3nc(SC)ns3)n2)cc1 | 71* | 24 | 0 | -8 | i | .
O=C(Nc1ccc2ccccc2c1)c1ccc(Br)o1 | 65* | 27 | . | . | . | .
Nc1nc(-c2cccnc2)nc2sc3c(c12)CCCC3 | 80* | 28 | 0 | 7 | i | -3
CC(C)(C)NC(=O)COC(=O)c1ccccc1Nc1ccc(SC(F)F)cc1 | 98* | 67 | 0 | -7 | i | 2
NNC(=O)CNC(=O)CNS(=O)(=O)c1ccccc1 | -83 | -78* | 0 | 2 | i | -6
CCn1c(SCC(=O)NC(=O)NCc2ccco2)nnc1-c1cccs1 | 1 | -1 | 0 | -6 | i | 0
Clc1ccc2nc(CSc3nc4ccccc4o3)cn2c1 | 100* | 75 | 0 | -50 | i | 0
Cc1ccc(C)c(OCCC(=O)OCC(=O)Nc2ccc(Cl)cn2)c1 | 7 | -5 | . | . | . | .
Cc1cc(C)c(OCC(=O)N2CC=C(c3ccccc3)CC2)c(C)c1 | -18 | 7 | . | . | . | .
Cc1ccc(C(=O)C(C)OC(=O)c2ccccc2[N+](=O)[O-])cc1 (configuration not stated) | 87* | 51 | 0 | -11 | i | 1
O=C(/C=C/c1ccc(Cl)cc1Cl)Nc1cccc(S(=O)(=O)NC2=NCCC2)c1 | 63* | 24 | 0 | -52 | i | 0
O=C(COC(=O)c1ccccc1SCC(=O)N1CCCC1)NC1CCS(=O)(=O)C1 (configuration not stated) | -78 | -71* | . | . | . | .
CS(=O)(=O)N1CCCC(C(=O)Nc2ccccc2)C1 (configuration not stated) | 4 | -7 | . | . | . | .
CCc1ccc(NC(=O)c2sccc2-n2cccc2)cc1 | 53* | 15 | 0 | -17 | i | 2
CC(=O)c1csc(COc2ccc(Cl)cc2)n1 | 61* | 24 | . | -5 | i | 8
CN1CCN(CC2(O)CCN(S(=O)(=O)c3ccc(Cl)cc3)CC2)CC1 | -11 | 1 | 0 | -9 | i | 1
Cc1nn(C)cc1/C=N\NC(=O)c1ccc2c(c1)c(C)c(C)n2Cc1ccccc1 | 128* | 99 | 0 | -4 | i | 3
SMILES | HSF1 activator | HSF1 inhib | Hsp70 act | Mdm2 ligase inh | HSV replic up | Rad51 HR inh
Cc1[nH]c2ccccc2c1C(=O)CSc1nc2ccccc2[nH]1 | 46 | 19 | 0 | -7 | i | 5
CC1CC(=O)N(CC(=O)NCc2ccco2)c2ccccc2S1 (configuration not stated) | 61* | 31 | 0 | -4 | i | -4
O=C(O)/C=C\C(=O)Nc1ccccc1C#Cc1ccc(Br)cc1 | 56* | 14 | 0 | -24 | i | -1
Cc1ccc(S(=O)(=O)c2cc3ccccc3nc2N)cc1 | 3 | 2 | 0 | -8 | i | 3
CCOc1ccc(NC(=O)Nc2ccon2)cc1 | -5 | 1 | . | . | . | .
CCc1ccc(C2=NN(C(C)=O)C(c3ccco3)C2)cc1 (configuration not stated) | 74* | 33 | 0 | -11 | i | 15
C#CCOc1ccc(C2C3=C(CC(C)(C)CC3=O)N(CC(=O)O)C3=C2C(=O)CC(C)(C)C3)cc1 | 22 | -1 | . | . | . | .
COC(=O)C1CCN(C(=O)/C=C/c2ccc(OC)cc2)CC1 | 24 | 10 | 0 | -18 | i | -1
CC(=O)N1CCN(S(=O)(=O)c2cccc(C(=O)NCCC3=CCCCC3)c2)CC1 | 6 | 6 | . | . | . | .
CC(C)CC(=O)NC(NC(=O)CC(C)C)c1cccc([N+](=O)[O-])c1 | -77 | -70* | -1 | -10 | i | -11
CS/C(Nc1cc(Cl)ccc1Cl)=C(/C#N)C(=O)c1ccco1 | 54* | 27 | . | -50 | i | 7
Cc1ccc(-c2ccc(C)c(N)c2C)c(C)c1N | 2 | 0 | 0 | -9 | i | 0
CCOC(=O)c1c(NC(C)=O)sc2c(O)c(Br)cc(Br)c12 | 52* | 28 | 0 | . | i | .
O=C(COC(=O)C1CC2C=CC1C2)Nc1cccc(S(=O)(=O)N2CCCCC2)c1 (configuration not stated) | 18 | 6 | 0 | -16 | i | 2
O=C(O)/C=C/C(=O)N1CCN(C(c2ccccc2)c2ccccc2)CC1 | 6 | 1 | . | -20 | i | 6
O=C(Nc1ccc2c(c1)OCO2)c1cc(-c2ccccc2Cl)on1 | 57* | 14 | . | . | . | .
O=C(O)CC1SC(=O)N(Cc2ccccc2)C1=O (configuration not stated) | -92 | -89* | 0 | -9 | i | -4
Cc1ccc(NC(=O)c2ccc3nsnc3c2)c(C)c1 | 11 | 13 | . | . | . | .
